The record followed here is ChEMBL document CHEMBL2086299, “Melanogenesis inhibitory and fibroblast proliferation accelerating effects of noroleanane- and oleanane-type triterpene oligoglycosides from the flower buds of Camellia japonica” (2012).

Common to all, as to assay type: functional
Holding throughout (set-up): scale not given: the % may be the effect or the level left

Assay [1] can be described thus: Inhibition of melanogenesis in theophylline-stimulated mouse B16-4A5 cells at 10 uM after 72 hrs by microplate reader. An outline of the steps: (§1)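 B16 melanoma 4A5 cells seeded 2.0 × 10^4 cells/well in 24-well plates and cultured 24 h. Then 72 h with compound plus 1 mM theophylline (DMSO, final 0.1%). Cells trypsin/EDTA-harvested, washed, lysed in 1 M NaOH (80 °C, 30 min). Lysate melanin read by OD at 405 nm (ref 655 nm). Inhibition (%) = [(A − B)/A] × 100 versus vehicle. Mean ± SEM, n = 4.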

Assay [2] is described as follows: Inhibition of melanogenesis in theophylline-stimulated mouse B16-4A5 cells at 20 uM after 72 hrs by microplate reader. An outline of the steps: as §1
Assay [3] can be described thus: Inhibition of melanogenesis in theophylline-stimulated mouse B16-4A5 cells at 40 uM after 72 hrs by microplate reader. Summed up: as §1

Consider `OC[C@H]1O[C@@H](Oc2ccc(O)cc2)[C@H](O)[C@@H](O)[C@@H]1O` [ARBUTIN], for which the values for the Activity in assay [1], in assay [2] and in assay [3] were -0.1%, 13.3% and 18%, respectively.
